ChEMBL document CHEMBL4138242, “Synthesis and antibacterial evaluation of novel cationic chalcone derivatives possessing broad spectrum antibacterial activity” (Eur J Med Chem, 2018)
Activity calls are given as the source filed them.

Assays:
[1] = tested on: Staphylococcus aureus; assay: Antibacterial activity against Staphylococcus aureus ATCC 29213 after 16 to 20 hrs by broth microdilution method; type: functional
Method in brief: (§1)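 Broth microdilution per CLSI. Bacteria grown 4-6 h (about 10⁸ CFU/mL), then diluted to about 10⁶ CFU/mL. Medium: Mueller-Hinton broth, except Luria-Bertani broth for E. coli. Compounds in sterile water, twofold series 256-0.5 µg/mL, mixed 1:1 with inoculum, 37 °C for 16-20 h. MIC is the lowest concentration without visible growth. Duplicate wells; experiment repeated at least twice.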

[2] = tested on: Enterococcus faecalis; assay: Antibacterial activity against Enterococcus faecalis ATCC 29212 after 16 to 20 hrs by broth microdilution method; type: functional; method in brief: as §1
[3] = tested on: Escherichia coli; assay: Antibacterial activity against Escherichia coli ATCC 25922 after 16 to 20 hrs by broth microdilution method; type: functional; method in brief: as §1
[4] = tested on: Salmonella enterica; assay: Antibacterial activity against Salmonella enterica ATCC 13076 after 16 to 20 hrs by broth microdilution method; type: functional; method in brief: as §1
[5] = Hemolytic activity in sheep RBC after 1 hr; type: ADME, cell-based, Ovis aries, Erythrocyte; details: sheep red blood cells (erythrocytes)
Method in brief: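 Sheep red blood cells (150 µL suspension) mixed with 50 µL of compound dilutions (5120-10 µg/mL), 1 h at 37 °C, then centrifuged. Supernatant read at 540 nm. Percent hemolysis calculated relative to RBC-only control (0%) and 0.1% Triton X-100 (100%).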

[6] = tested on: Staphylococcus aureus; assay: Antibacterial activity against methicillin-resistant Staphylococcus aureus clinical isolate 1105183 cono7 after 16 to 20 hrs by broth microdilution method; type: functional
Method in brief: (§2)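 CLSI broth microdilution in Mueller-Hinton broth. A 4-6 h culture was diluted to about 10⁶ CFU/mL and mixed 1:1 with compound dilutions prepared at 256 to 0.5 µg/mL from aqueous stocks. Plates were incubated at 37 °C for 16-20 h and read visually for MIC. Each concentration was run in duplicate, and the experiment was repeated at least twice. Vancomycin and meropenem were comparators.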

[7] = tested on: Staphylococcus aureus; assay: Antibacterial activity against methicillin-resistant Staphylococcus aureus clinical isolate 20130911034sau after 16 to 20 hrs by broth microdilution method; type: functional; method in brief: as §2
[8] = tested on: Staphylococcus aureus; assay: Antibacterial activity against methicillin-resistant Staphylococcus aureus clinical isolate 0831010 after 16 to 20 hrs by broth microdilution method; type: functional; method in brief: as §2
[9] = tested on: Staphylococcus aureus; assay: Antibacterial activity against methicillin-resistant Staphylococcus aureus clinical isolate 1104060 after 16 to 20 hrs by broth microdilution method; type: functional; method in brief: as §2
[10] = tested on: Staphylococcus aureus; assay: Antibacterial activity against methicillin-resistant Staphylococcus aureus clinical isolate 20131012632sau after 16 to 20 hrs by broth microdilution method; type: functional; method in brief: as §2
[11] = tested on: Staphylococcus aureus; assay: Antibacterial activity against methicillin-resistant Staphylococcus aureus clinical isolate 1207007 after 16 to 20 hrs by broth microdilution method; type: functional; method in brief: as §2
[12] = tested on: Staphylococcus aureus; assay: Antibacterial activity against methicillin-resistant Staphylococcus aureus clinical isolate 1-may after 16 to 20 hrs by broth microdilution method; type: functional; method in brief: as §2
[13] = tested on: Staphylococcus aureus; assay: Antibacterial activity against methicillin-resistant Staphylococcus aureus clinical isolate 0906202 after 16 to 20 hrs by broth microdilution method; type: functional; method in brief: as §2
[14] = tested on: Staphylococcus aureus; assay: Antibacterial activity against methicillin-resistant Staphylococcus aureus clinical isolate 1208143 after 16 to 20 hrs by broth microdilution method; type: functional; method in brief: as §2
[15] = tested on: Klebsiella pneumoniae; assay: Antibacterial activity against drug-resistant carbapenemase producing Klebsiella pneumoniae clinical isolate KP-14-8 after 16 to 20 hrs by broth microdilution method; type: functional; method in brief: as §2
[16] = tested on: Klebsiella pneumoniae; assay: Antibacterial activity against drug-resistant carbapenemase producing Klebsiella pneumoniae clinical isolate KP-13-45 after 16 to 20 hrs by broth microdilution method; type: functional; method in brief: as §2
[17] = tested on: Klebsiella pneumoniae; assay: Antibacterial activity against drug-resistant carbapenemase producing Klebsiella pneumoniae clinical isolate KP-14-3 after 16 to 20 hrs by broth microdilution method; type: functional; method in brief: as §2
[18] = tested on: Klebsiella pneumoniae; assay: Antibacterial activity against drug-resistant carbapenemase producing Klebsiella pneumoniae clinical isolate KP-14-1 after 16 to 20 hrs by broth microdilution method; type: functional; method in brief: as §2
[19] = tested on: Klebsiella pneumoniae; assay: Antibacterial activity against drug-resistant carbapenemase producing Klebsiella pneumoniae clinical isolate KP-14-4 after 16 to 20 hrs by broth microdilution method; type: functional; method in brief: as §2
[20] = tested on: Klebsiella pneumoniae; assay: Antibacterial activity against drug-resistant carbapenemase producing Klebsiella pneumoniae clinical isolate KP-13-54 after 16 to 20 hrs by broth microdilution method; type: functional; method in brief: as §2
[21] = tested on: Klebsiella pneumoniae; assay: Antibacterial activity against drug-resistant carbapenemase producing Klebsiella pneumoniae clinical isolate KP-14-2 after 16 to 20 hrs by broth microdilution method; type: functional; method in brief: as §2
[22] = tested on: Klebsiella pneumoniae; assay: Antibacterial activity against drug-resistant carbapenemase producing Klebsiella pneumoniae clinical isolate EC-13-23 after 16 to 20 hrs by broth microdilution method; type: functional; method in brief: as §2
[23] = tested on: Klebsiella pneumoniae; assay: Antibacterial activity against drug-resistant carbapenemase producing Klebsiella pneumoniae clinical isolate KP-14-5 after 16 to 20 hrs by broth microdilution method; type: functional; method in brief: as §2
[24] = tested on: Klebsiella pneumoniae; assay: Antibacterial activity against drug-resistant carbapenemase producing Klebsiella pneumoniae clinical isolate KP-13-55 after 16 to 20 hrs by broth microdilution method; type: functional; method in brief: as §2
[25] = tested on: Klebsiella pneumoniae; assay: Antibacterial activity against drug-resistant carbapenemase producing Klebsiella pneumoniae clinical isolate KP-14-45 after 16 to 20 hrs by broth microdilution method; type: functional; method in brief: as §2
[26] = tested on: Klebsiella pneumoniae; assay: Antibacterial activity against drug-resistant carbapenemase producing Klebsiella pneumoniae clinical isolate KP-14-18 after 16 to 20 hrs by broth microdilution method; type: functional; method in brief: as §2
[27] = tested on: Escherichia coli; assay: Antibacterial activity against drug-resistant NDM1 producing Escherichia coli clinical isolate EC-13-49 after 16 to 20 hrs by broth microdilution method; type: functional; method in brief: as §2
[28] = tested on: Escherichia coli; assay: Antibacterial activity against drug-resistant NDM1 producing Escherichia coli clinical isolate Ecl-14-58 after 16 to 20 hrs by broth microdilution method; type: functional; method in brief: as §2
[29] = tested on: Escherichia coli; assay: Antibacterial activity against drug-resistant NDM1 producing Escherichia coli clinical isolate KP-13-58 after 16 to 20 hrs by broth microdilution method; type: functional; method in brief: as §2
[30] = tested on: Escherichia coli; assay: Antibacterial activity against drug-resistant NDM1 producing Escherichia coli clinical isolate Ecl-13-62 after 16 to 20 hrs by broth microdilution method; type: functional; method in brief: as §2
[31] = tested on: Escherichia coli; assay: Antibacterial activity against drug-resistant NDM1 producing Escherichia coli clinical isolate EC-14-54 after 16 to 20 hrs by broth microdilution method; type: functional; method in brief: as §2
[32] = tested on: Escherichia coli; assay: Antibacterial activity against drug-resistant NDM1 producing Escherichia coli clinical isolate Ecl-14-59 after 16 to 20 hrs by broth microdilution method; type: functional; method in brief: as §2
[33] = tested on: Escherichia coli; assay: Antibacterial activity against drug-resistant NDM1 producing Escherichia coli clinical isolate EA-14-61 after 16 to 20 hrs by broth microdilution method; type: functional; method in brief: as §2
[34] = tested on: Escherichia coli; assay: Antibacterial activity against drug-resistant NDM1 producing Escherichia coli clinical isolate Ecl-14-56 after 16 to 20 hrs by broth microdilution method; type: functional; method in brief: as §2
[35] = tested on: Escherichia coli; assay: Antibacterial activity against drug-resistant NDM1 producing Escherichia coli clinical isolate 1460 after 16 to 20 hrs by broth microdilution method; type: functional; method in brief: as §2
[36] = tested on: Escherichia coli; assay: Antibacterial activity against drug-resistant NDM1 producing Escherichia coli clinical isolate SM-15-84 after 16 to 20 hrs by broth microdilution method; type: functional; method in brief: as §2
[37] = tested on: Escherichia coli; assay: Antibacterial activity against drug-resistant NDM1 producing Escherichia coli clinical isolate CF-15-61 after 16 to 20 hrs by broth microdilution method; type: functional; method in brief: as §2
[38] = tested on: Escherichia coli; assay: Antibacterial activity against drug-resistant NDM1 producing Escherichia coli clinical isolate CF-13-61 after 16 to 20 hrs by broth microdilution method; type: functional; method in brief: as §2
[39] = tested on: Staphylococcus aureus; assay: Induction of cytoplasmic membrane depolarization in Staphylococcus aureus ATCC 29213 at 10 to 20 ug/ml measured every 2 mins for 12 mins by DiSC35 dye-based fluorescence assay; type: functional, organism-based
Method in brief: (§3)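 Mid-log cells (~10⁸ CFU/mL) were suspended in PBS (S. aureus) or HEPES/glucose/KCl with EDTA (E. coli). They were preloaded with DiSC3(5) for 30 min (S. aureus) or 40 min (E. coli), and baseline fluorescence was read for 8 min. Compound was added to 20 µg/mL final, and fluorescence (ex 622/em 670 nm) was read every 2 min for 12 min. Water served as control.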

[40] = tested on: Escherichia coli; assay: Induction of cytoplasmic membrane depolarization in Escherichia coli ATCC 25922 at 10 to 20 ug/ml measured every 2 mins for 12 mins by DiSC35 dye-based fluorescence assay; type: functional, organism-based; method in brief: as §3
[41] = tested on: Staphylococcus aureus; assay: Induction of inner membrane permeabilization in Staphylococcus aureus ATCC 29213 at 10 to 20 ug/ml measured every 2 mins for 12 mins by propidium iodide staining-based fluorescence assay; type: functional, organism-based
Method in brief: (§4)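 Mid-log cells (~10⁸ CFU/mL) were suspended in PBS (S. aureus) or HEPES/glucose/KCl (E. coli). They were preincubated with propidium iodide for 30 min (S. aureus) or 40 min (E. coli), and baseline fluorescence was read for 8 min. Compound was added to 20 µg/mL final, and fluorescence (ex 535/em 617 nm) was read every 2 min for 12 min.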

[42] = tested on: Escherichia coli; assay: Induction of inner membrane permeabilization in Escherichia coli ATCC 25922 at 10 to 20 ug/ml measured every 2 mins for 12 mins by propidium iodide staining-based fluorescence assay; type: functional, organism-based; method in brief: as §4

CCCCCCCC[N+](C)(C)CC(=O)Nc1ccc(C(=O)/C=C/c2cccc(Cl)c2)cc1.[Cl-]
186 µg/mL: HC50 at 1 h [5]
active: Activity [39] | Activity [40] | Activity [41] | Activity [42]
16 µg/mL: MIC [36] | MIC [38]
2 µg/mL: MIC [1] | MIC [10]
8 µg/mL: MIC [9] | MIC [18] | MIC [21] | MIC [24] | MIC [25] | MIC [26] | MIC [37]
0.5 µg/mL: MIC [7] | MIC [8] | MIC [11]
1 µg/mL: MIC [2] | MIC [6] | MIC [12] | MIC [14] | MIC [29]
4 µg/mL: MIC [3] | MIC [4] | MIC [13] | MIC [15] | MIC [16] | MIC [17] | MIC [19] | MIC [20] | MIC [22] | MIC [23] | MIC [27] | MIC [28] | MIC [30] | MIC [31] | MIC [32] | MIC [33] | MIC [34] | MIC [35]
